From article PMC4161153 (Journal of Medicinal Chemistry, 2014)

target: T1, human TLR8 (Homo sapiens, UniProt Q9NR97); assay: Human TLR8-specific reporter gene assay; format: cell-based; conditions: HEK293 cells, NF-κB induction
T1 sequence (Q9NR97 27-1041): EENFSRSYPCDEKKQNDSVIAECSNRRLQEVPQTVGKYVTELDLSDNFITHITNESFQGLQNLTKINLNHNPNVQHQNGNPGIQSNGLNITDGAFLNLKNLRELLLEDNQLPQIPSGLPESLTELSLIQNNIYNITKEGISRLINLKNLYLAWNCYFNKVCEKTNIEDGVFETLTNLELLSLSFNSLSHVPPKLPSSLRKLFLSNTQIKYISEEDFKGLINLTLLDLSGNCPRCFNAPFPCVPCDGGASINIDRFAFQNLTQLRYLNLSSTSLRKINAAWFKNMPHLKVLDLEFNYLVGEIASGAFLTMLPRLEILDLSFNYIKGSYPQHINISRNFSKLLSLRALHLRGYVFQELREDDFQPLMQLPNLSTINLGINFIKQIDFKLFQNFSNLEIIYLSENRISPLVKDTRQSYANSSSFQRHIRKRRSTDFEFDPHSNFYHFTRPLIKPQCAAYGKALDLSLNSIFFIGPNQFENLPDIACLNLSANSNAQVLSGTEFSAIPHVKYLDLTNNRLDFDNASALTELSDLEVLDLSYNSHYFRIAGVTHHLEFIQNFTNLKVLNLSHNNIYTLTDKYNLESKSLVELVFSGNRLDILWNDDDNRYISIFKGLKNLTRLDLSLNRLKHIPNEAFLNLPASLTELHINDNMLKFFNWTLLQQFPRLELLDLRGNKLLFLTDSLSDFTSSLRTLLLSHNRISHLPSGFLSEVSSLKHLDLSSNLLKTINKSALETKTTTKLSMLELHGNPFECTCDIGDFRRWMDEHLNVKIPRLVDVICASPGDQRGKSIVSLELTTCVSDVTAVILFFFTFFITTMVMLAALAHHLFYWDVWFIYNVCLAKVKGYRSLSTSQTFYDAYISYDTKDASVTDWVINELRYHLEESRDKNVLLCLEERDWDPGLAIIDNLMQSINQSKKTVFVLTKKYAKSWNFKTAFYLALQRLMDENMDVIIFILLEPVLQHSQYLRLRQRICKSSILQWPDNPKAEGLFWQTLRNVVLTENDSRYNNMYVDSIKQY

hTLR8 Agonistic Activity (EC50)	SMILES
neither 8d nor 8f were active	Nc1nc2ccccc2n1Cc1ccccc1 [Compound 8d, 1-Benzyl-1H-benzo[d]imidazol-2-amine]
neither 8d nor 8f were active	NCc1cccc(Cn2c(N)nc3ccccc32)c1 [Compound 8f, 1-(3-(Aminomethyl)benzyl)-1H-benzo[d]imidazol-2-amine]
completely abrogated activity	CCCCOC(=O)n1c(N)nc2ccccc21 [Compound 9, Butyl 2-amino-1H-benzo[d]imidazole-1-carboxylate]
completely abrogated activity	CCCCCn1c(NC(C)=O)nc2ccccc21 [Compound 10, N-(1-Pentyl-1H-benzo[d]imidazol-2-yl)acetamide]
abrogated activity	CCCCCn1c(N)nc2c(-c3ccccc3)cccc21 [Compound 31l, 1-Pentyl-4-phenyl-1H-benzo[d]imidazol-2-amine]
abrogated activity	CCCCCn1c(N)nc2c(Cc3ccccc3)cccc21 [Compound 31m, 4-Benzyl-1-pentyl-1H-benzo[d]imidazol-2-amine]
abrogated activity	CCCCCn1c(N)nc2c(OCc3ccccc3)cccc21 [Compound 35, 4-Benzyloxy-1-pentyl-1H-benzoimidazol-2-ylamine]

system: not listed separately; assay: Chemical stability of the free base; format: physicochemical; conditions: rapid formation of overoxidized 3-ol derivative 5 via autoxidation

SMILES	Stability of the compound (free base)
CCCCC1C(N)=Nc2ccccc21.Cl (stereo not drawn) [Compound 4]	exceedingly unstable

system: natural killer lymphocytes; assay: CD69 upregulation by flow cytometry in whole human blood; format: cell-based; conditions: overnight 37 °C, CD3–CD56+ cells, Figure 4
Summary of the method: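 Heparin-anticoagulated whole blood from healthy volunteers was incubated overnight at 37 °C with graded concentrations of test compound, a TLR7-agonist reference or medium. Cells were stained for 30 min at 37 °C in the dark with CD3-PE, CD56-APC and CD69-PE-Cy7. Erythrocytes were lysed and leukocytes fixed in one step. CD69 was read on CD3⁻CD56⁺ NK cells from 100,000 gated events.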

SMILES	CD69 upregulation in NK lymphocytes
CCCCCn1c(N)nc2c(C)cccc21 [Compound 31a, 4-Methyl-1-pentyl-1H-benzo[d]imidazol-2-amine]	complete absence of CD69 upregulation
